# High-throughput results as filed in PubChem.
# Hits are enriched below; roughly 3.5% of the tested compounds scored in any of these assays.
# Env fusion inh = inhibitors of HIV Env-mediated cell fusion; HeLa-JRFL Env/CEM21 cell fusion, luciferase; inhibition, % at 12.3 µM; actives 1.1% (n = 360,000); AID 651610;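 active = mean replicate inhibition score of at least 50 and every replicate individually at or above 50; inconclusive = only one of the two criteria met; inactive = mean below 50 and not all replicates reaching 50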;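 note: 0% = plate neutral controls and 100% = maraviroc near 300 nM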
# ERAP1 inh = inhibitors of human ERAP1 aminopeptidase. Q9NZ08. recombinant ERAP1, Leu-AMC fluorescence, 60 min. inhibition, % at 10.7 µM. actives 0.15% (n = 340,000);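 active = mean replicate inhibition of at least 30%, or all replicates individually reaching that 30% level; inactive = mean below 30% and not every replicate reaching it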;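 note: 0% = neutral control wells and 100% = L-leucinethiol positive control wells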
# Cneo AK release = causes C. neoformans cell lysis | AID 651654 | actives 0.2% (n = 360,000) | adenylate kinase release luminescence, 4 h; normalised: neutral wells 0, clomiphene wells 100 | lysis activity, % at 15 µM;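 active = mean lysis activity across replicates of at least 80%, whatever share of replicates individually reach that level; inactive = mean lysis activity below 80%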
#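 read-out = cell lysis signal | test system = log-phase Cryptococcus neoformans yeast cells | input = cells at 5 × 10^6 per mL | medium = fresh YPD growth medium | signal = luminescent adenylate kinase detection reagent | timing = 4 h at 37 °C static, read 1 h later | dosing = single dose | controls = Clomiphene as positive lysis control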
# PGC1a acetyl inh = PGC1a acetylation modulation, inhibitor mode. U2OS PGC1a acetylation, AlphaScreen anti-acetyl-lysine; with virally co-expressed GCN5 acetyltransferase. inhibition, % at 15.6 µM. AID 651687. actives 0.17% (n = 350,000);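 active = every replicate shows inhibition of at least 40%; inconclusive = mean inhibition at least 40% but some replicate below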;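 note: 0% = neutral control wells and 100% = positive control wells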
# FGF22 binding = binders of recombinant human FGF22 by thermal shift | Q9HCT0 | SYPRO orange fluorescence; percent of sucrose octasulfate shift, DMSO zero | activity (Tm shift, normalised), % at 9.99 µM | actives 1.5% (n = 340,000) | AID 651658;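 active = mean Tm shift, scaled 0 neutral to 100 positive control, at about 1.3% or above, every replicate too, limit read from the data; inconclusive = no clear call, values can overlap the other calls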
# Target sequence (Q9HCT0 whole entry, looked up): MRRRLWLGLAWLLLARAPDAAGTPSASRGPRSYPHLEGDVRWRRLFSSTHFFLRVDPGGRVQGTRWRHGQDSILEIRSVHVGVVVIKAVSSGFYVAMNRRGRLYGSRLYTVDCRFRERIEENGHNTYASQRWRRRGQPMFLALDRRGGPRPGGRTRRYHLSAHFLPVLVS
# rRNA inh HTS = inhibitors of bacterial rRNA selective over humanized ribosomes. E. coli WT GFP vs humanized-ribosome RFP mutants, fluorescence, 24 h; hits give low values; DMSO median 0, no signal -100. GFP signal change (wild-type ribosome), % (concentration not given with the values). actives 1.6% (n = 350,000);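 active = significant combined selectivity score with lowered wild-type GFP, culture density cut under 30%, mutant RFP and density less affected; inactive = any of these conditions unmet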
# The depositor's hits bear a star; u = inconclusive; x = no result shown; [ ] = dose if it differs, or a comment.
SMILES,Env fusion inh,ERAP1 inh,Cneo AK release,PGC1a acetyl inh,FGF22 binding,rRNA inh HTS
CCOP(=O)(OCC)c1nc(-c2cccc3ccccc23)oc1N1CCOCC1,2.1,x,x,x,x,x
CCCC(=O)NC(c1cccs1)c1cc(Cl)c2cccnc2c1O (stereo not given),73.8*,-3.6,x,19.3,0.9,17.0
Cc1cccc(C(=O)O/N=C(\N)c2ccccn2)c1,31.2,-4.1,-8.8,1.6,-0.1,1.1
c1ccc(-c2noc(CCC3CCCC3)n2)cc1,-15.2,0.8,-1.7,11.1,0.3,-5.3
CN1CCN(S(=O)(=O)c2cccc(C(=O)Oc3ccc(C(C)(C)C)cc3)c2)CC1,-13.0,0.7,-5.7,-2.4,-0.4,-4.2
O=C(C[n+]1cc(-c2ccc(Cl)cc2)n2c1CCC2)Nc1nc(-c2ccccc2)cs1,-12.8,-1.6,x,x,0.1,-44.4*
CO[C@H]1CN(C)C(=O)c2cc(NS(=O)(=O)c3ccc(Cl)cc3)ccc2OC[C@@H](C)N(C)C[C@@H]1C,60.9*[16.7 µM],3.9,-6.3,-16.6,x,0.3
C[C@@H]1CN([C@@H](C)CO)C(=O)c2cc(-c3cncnc3)cnc2O[C@H]1CN(C)C(=O)CN1CCOCC1,x,3.2,105.1*,14.0,-0.4,6.2
COc1ccc(C(=O)CN2C(=O)c3ccccc3S2(=O)=O)cc1,72.4*,-0.1,5.0,-5.6,-0.2,10.6
O=C(Nc1ccccc1C(=O)N/N=C/c1ccncc1)c1ccccc1,-80.8,0.6,-16.0,3.6,44.3*,-3.7
CCn1c2ccccc2c2cc(NC(=O)CSc3nnc(-c4ccc(OC)c(OC)c4)n3N)ccc21,-26.4,x,-1.8,-5.9,x,x
Oc1ccc(Br)cc1/C=N/NC(=S)NCCc1ccccc1,13.7,-2.1,11.4,x,0.6,-47.0
O=S(=O)(Nn1cnnc1)c1ccccc1,x,4.7,7.4,x,x,9.3
Cc1ccc(-c2csc(NCCn3c(-c4ccncc4)nc4ccccc43)n2)cc1,32.3,-2.1,-0.3,-16.2,-0.1,-20.8*
COc1ccccc1-c1ccc([C@@H]2[C@H](CO)N3CCCCN(C(=O)c4ccncc4)C[C@@H]23)cc1,x,-0.6,-1.4,0.8,0.2,4.4
O=C(C[C@@H]1C=C[C@H](NS(=O)(=O)c2ccc(F)cc2)[C@H](CO)O1)N1CCc2ccccc2C1,1.2[16.7 µM],1.9,-0.7,7.3,0.1,0.9
Cc1[nH]c2ccccc2c1CN1CCC(Cc2ccccc2)CC1,3.3,-4.6,1.0,-5.1,0.0,-42.3*
COc1cc(NS(=O)(=O)c2ccc(NC(=O)NC3CCCCC3)cc2)nc(OC)n1,-69.7,x,-3.8,1.6,x,x
O=C(/C=C/c1ccc(OCCCF)cc1)Nc1ccnc(-c2cccnc2)n1,5.8,-2.7,0.3,x,43.6*,10.6
O=C(O)C1C2CCC(CC2)C1C(=O)O (stereo not given),-7.8,-4.4,4.3,2.5,-0.1,x
O=C(COc1cccc2c1CCN(Cc1ccccc1)C2=O)N1CCCCC1,15.8,3.7,x,x,43.3*,-21.0
COc1ccc(S(=O)(=O)Nc2ccc3c(c2)C(=O)N([C@H](C)CO)C[C@H](C)[C@H](CN(C)C(=O)Nc2ccccc2)O3)cc1,-6.0[16.7 µM],-4.2,90.0*,-2.0,-0.6,-3.6
Cc1nnn(C23CC4CC(CC(CC(=O)Nc5cccc(F)c5)(C4)C2)C3)n1,2.8,x,x,-3.2,-0.2,-8.4
Cc1cccc(COC[C@H](Cc2ccccc2)N2CCN(C(=O)c3ccc(Cl)c(Cl)c3)CCC2=O)c1,82.8*,x,x,x,-0.2,18.1
CC(C)NC(=O)N(C)C[C@@H]1Oc2c(NS(=O)(=O)c3ccc(Cl)cc3)cccc2C(=O)N([C@@H](C)CO)C[C@H]1C,2.9[16.7 µM],-3.2,-0.4,-5.6,-0.2,-0.2
SMILES,Env fusion inh,ERAP1 inh,Cneo AK release,PGC1a acetyl inh,FGF22 binding,rRNA inh HTS
COc1cc2c3c(c1)C(C)CC(C)(C)N3C(=O)C2=O (stereo not given),59.8*,3.0,4.7,-6.6,42.8,x
Cc1ccc([N+](=O)[O-])cc1S(=O)(=O)n1ccnc1C,-1.7,-4.4,x,4.1,43.5*,17.7
COc1ccc(-c2noc(CSc3nnc(-c4ccccc4)n3C)n2)cc1,x,-0.3,0.2,-2.9,0.0,-22.2*
O=C(Nc1cccnc1)c1ccccc1NS(=O)(=O)c1ccc(F)cc1,13.9,-1.7,-0.5,2.4,0.5,-32.2*
O=C(CSc1cccc2cccc(Cl)c12)OCC(=O)N1CCN(C(=O)c2ccco2)CC1,-38.6,x,x,x,x,x
CCCNC(=O)c1ccc2c(=O)c(O)c(-c3ccc(OC)cc3)[nH]c2c1,x,x,9.4,-11.8,x,x
CCOC(=O)c1c(NC(=O)CSc2nnc(CNc3ccc(OC)cc3)n2C)sc(C)c1C,27.1*,x,x,-1.5,x,x
NC(N)=NC(=O)c1nc(Cl)c(N2CCCCCC2)nc1N,61.7*,6.7,7.2,2.5,-0.2,x
COC(=O)C[C@@H]1C=C[C@@H](NC(=O)NC2CCCC2)[C@@H](CO)O1,11.7,0.8,x,x,41.6,6.8
COc1ccc2nc(-c3ccccc3)nc(C3CCCCC3)c2c1,3.7,3.0,-2.0,9.7,0.2,4.5
CC1CCc2c(N3CCC(O)CC3)c(F)cc3c(=O)c(C(=O)O)cn1c23 (stereo not given),18.5,-0.2,0.0,10.1,-0.1,x
CCOc1cc(CNCCc2ccc(S(N)(=O)=O)cc2)ccc1OCC(=O)NC1CCCCC1,x,x,0.6,-1.8,x,x
O=C(Nc1c2c(nn1-c1ccc(F)cc1)CS(=O)C2)c1ccco1 (stereo not given),-2.5,1.5,-2.0,x,0.1,10.7
OC(c1ccc(Cl)cc1)c1nccc2ccccc12 (stereo not given),15.0,1.0,4.5,-3.6,0.2,-21.9*
Cc1nn(CC(=O)NC2CCCC2)c(C)c1[N+](=O)[O-],x,-0.4,-1.8,-4.5,0.1,3.5
O=C(C[C@@H]1C[C@@H]2c3cc(NC(=O)Nc4ccccc4F)ccc3O[C@@H]2[C@@H](CO)O1)NCc1ccc(Oc2ccccc2)cc1,7.8[16.7 µM],3.1,4.7,83.8*,0.1,-0.4
COC(=O)c1cc(NC2c3ncccc3C(=O)N2Cc2ccccc2)cc(C(=O)OC)c1 (stereo not given),x,3.9,2.0,2.9,-0.1,16.8
CC1(C)CC2CC(C)(CN2C(=O)CN2C(=O)c3ccccc3C2=O)C1 (stereo not given),u,x,-7.6,-10.3,x,x
Cc1cccc(C)c1NC(=S)NCCc1ccccn1,2.8,x,x,x,x,x
